Data as given in ChEMBL document CHEMBL1123149, “Synthesis and antineoplastic evaluations of 5,8-bis[(aminoalkyl)amino]-1-azaanthracene-9,10-diones” (1985).
≈ marks a conversion by molar mass, not a printed value. Calls of active or inactive are those of the source. No cut-off for these calls is given here.

Legend:
L1210 = assay: In vitro growth inhibitory effect against L1210 murine leukemia cells was determined; type: functional; details: Mus musculus, read-out: ID50 (the source's name)
Procedure, shortened: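 L1210 cells, 10^5 cells/tube in 4 mL, exposed continuously 96 h to drug added in Me2SO (≤40 μL per culture) at final 0.01, 0.1 and 10 μg/mL, triplicate.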

Mus musculus [1] = assay: Activity against L1210 leukemia cells was studied in mice at 100 mg/kg and determined as MST(treated)/MST(control) x100; Inactive; type: functional, organism-based; set-up: dose 100 mg/kg
Mus musculus [2] = assay: Activity against L1210 leukemia cells was studied in mice at 25 mg/kg and determined as MST(treated)/MST(control) x100; type: functional
Mus musculus [3] = assay: Activity against L1210 leukemia cells was studied in mice at 50 mg/kg and determined as MST(treated)/MST(control) x100; type: functional
Mus musculus [4] = assay: Activity against L1210 leukemia cells was studied in mice at 100 mg/kg and determined as MST(treated)/MST(control) x100; Toxic; type: functional, organism-based; set-up: dose 100 mg/kg
Mus musculus [5] = assay: Activity against L1210 leukemia cells was studied in mice at 30 mg/kg and determined as MST(treated)/MST(control) x100; type: functional
Mus musculus [6] = assay: Activity against L1210 leukemia cells was studied in mice at 15 mg/kg and determined as MST(treated)/MST(control) x100; type: functional

| SMILES | IC50 (L1210) | other results |
| --- | --- | --- |
| CC(=O)NCCNc1ccc(NCCNC(C)=O)c2c1C(=O)c1cccnc1C2=O | > 10 µg/mL | – |
| CCN(CC)CCNc1ccc(NCCN(CC)CC)c2c1C(=O)c1ccccc1C2=O | 0.3 µg/mL (≈ 0.687 µM) | – |
| O=C1c2cccnc2C(=O)c2c(O)ccc(O)c21 | 0.18 µg/mL (≈ 0.746 µM) | T/C (Mus musculus [1]): inactive |
| CN(C)CCCNc1ccc(NCCCN(C)C)c2c1C(=O)c1cccnc1C2=O | 1.7 µg/mL (≈ 4.15 µM) | – |
| CN(C)CCNc1ccc(NCCN(C)C)c2c1C(=O)c1cccnc1C2=O | 0.16 µg/mL (≈ 0.419 µM) | T/C (Mus musculus [2]): 120%; T/C (Mus musculus [3]): 130% |
| CCN(CC)CCNc1ccc(NCCN(CC)CC)c2c1C(=O)c1cccnc1C2=O | 2.4 µg/mL (≈ 5.48 µM) | T/C (Mus musculus [4]): Toxic |
| CN(C)CCNc1ccc(NCCN(C)C)c2c1C(=O)c1ccccc1C2=O | 0.08 µg/mL (≈ 0.21 µM) | T/C (Mus musculus [5]): 150%; T/C (Mus musculus [6]): 117% |
